Laboratory results: publication PMC8897028 (Acta Pharmaceutica Sinica. B, 2021)
Residue numbers refer to the chain shown, from its start.

How the values were obtained:
mTRPV3 L669A = target: T1, mTRPV3 L669A (Mus musculus, UniProt Q8K424, L669A); experiment: whole-cell patch-clamp of mTRPV3 L669A mutant in HEK293 cells; type: cell-based; details: compound 50 μmol/L; 2-APB; compared with WT mTRPV3
T1 sequence (Q8K424 1-791 L669A): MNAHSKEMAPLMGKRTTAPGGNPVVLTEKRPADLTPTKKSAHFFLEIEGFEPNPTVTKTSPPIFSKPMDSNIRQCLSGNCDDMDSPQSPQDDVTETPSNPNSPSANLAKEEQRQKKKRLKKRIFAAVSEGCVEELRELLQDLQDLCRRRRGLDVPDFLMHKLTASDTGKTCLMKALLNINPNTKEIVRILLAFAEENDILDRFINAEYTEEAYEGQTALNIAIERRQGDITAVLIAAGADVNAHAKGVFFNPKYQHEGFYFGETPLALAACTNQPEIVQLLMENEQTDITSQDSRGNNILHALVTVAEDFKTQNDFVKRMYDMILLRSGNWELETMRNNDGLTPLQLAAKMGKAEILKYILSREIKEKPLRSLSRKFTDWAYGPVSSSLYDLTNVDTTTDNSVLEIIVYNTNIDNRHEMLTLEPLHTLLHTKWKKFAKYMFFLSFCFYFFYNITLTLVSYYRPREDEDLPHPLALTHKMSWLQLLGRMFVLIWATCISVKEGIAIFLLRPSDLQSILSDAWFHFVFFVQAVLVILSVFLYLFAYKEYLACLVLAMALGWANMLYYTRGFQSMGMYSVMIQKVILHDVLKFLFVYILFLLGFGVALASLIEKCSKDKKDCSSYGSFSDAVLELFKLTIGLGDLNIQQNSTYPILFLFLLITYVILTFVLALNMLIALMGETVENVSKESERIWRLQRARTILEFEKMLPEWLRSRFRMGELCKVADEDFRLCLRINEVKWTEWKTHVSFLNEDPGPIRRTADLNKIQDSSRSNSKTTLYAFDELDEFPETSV
Summary of the method: (§1)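 Mouse Trpv3 point mutants were made by site-directed mutagenesis, sequence-verified, and transiently expressed in HEK293 cells alongside wild-type mTRPV3. Whole-cell ramp recordings (−100 to +100 mV, 500 ms, holding 0 mV) were made at 22–24 °C. Currents were activated by 2-APB, and inhibition by 50 μmol/L test compound in the presence of 2-APB was compared with wild type; n = 3–8.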

hTRPV3 = target: T2, hTRPV3 (Homo sapiens, UniProt Q8NET8); experiment: inside-out single-channel recordings of HEK293 cells overexpressing hTRPV3; type: biochemical; details: for channel open probability: compound 100 μmol/L in the presence of carvacrol 300 μmol/L, from 26.9 ± 5.5%, +80 mV, n = 4; for effect on ion permeation or single-channel conductance: single-channel level
T2 sequence (Q8NET8 1-790): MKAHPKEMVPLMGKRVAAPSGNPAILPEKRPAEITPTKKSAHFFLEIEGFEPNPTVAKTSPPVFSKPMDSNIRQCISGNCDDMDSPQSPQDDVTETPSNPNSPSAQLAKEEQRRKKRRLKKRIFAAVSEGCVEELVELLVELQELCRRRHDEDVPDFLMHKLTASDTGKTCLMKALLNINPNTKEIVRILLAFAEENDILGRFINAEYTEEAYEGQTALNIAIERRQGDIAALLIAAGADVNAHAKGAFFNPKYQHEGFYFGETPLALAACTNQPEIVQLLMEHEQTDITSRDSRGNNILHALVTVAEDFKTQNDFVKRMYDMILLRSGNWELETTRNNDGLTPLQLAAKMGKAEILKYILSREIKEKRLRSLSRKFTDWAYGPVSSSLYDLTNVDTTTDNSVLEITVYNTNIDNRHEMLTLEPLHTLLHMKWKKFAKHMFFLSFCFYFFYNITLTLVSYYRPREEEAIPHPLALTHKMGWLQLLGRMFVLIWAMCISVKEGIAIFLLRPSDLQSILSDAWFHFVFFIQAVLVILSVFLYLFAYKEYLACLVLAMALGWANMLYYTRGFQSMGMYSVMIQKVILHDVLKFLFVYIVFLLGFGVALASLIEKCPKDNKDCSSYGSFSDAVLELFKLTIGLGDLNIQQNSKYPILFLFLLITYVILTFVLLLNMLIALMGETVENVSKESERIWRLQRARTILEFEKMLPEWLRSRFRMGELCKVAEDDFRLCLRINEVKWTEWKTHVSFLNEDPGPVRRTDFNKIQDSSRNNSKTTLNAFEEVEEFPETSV
Summary of the method: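 Inside-out patches from EGFP-identified HEK293 cells, 18 h after hTRPV3 transfection, used 6–10 MΩ pipettes. Patches were held at 0 mV, then stepped to +80 mV. Currents were sampled at 10 kHz, filtered at 2.9 kHz, at 22–24 °C. All-points histograms were Gaussian-fitted for conductance and mean open probability; n = 4.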

hTRPV4 = hTRPV4 (Homo sapiens, UniProt Q9HBA0); experiment: whole-cell patch-clamp of TRPV4 currents in HEK293 cells; type: cell-based; details: compound 50 μmol/L; current elicited by 100 nmol/L GSK1016790A
Summary of the method: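 Human channel cDNAs were transiently transfected into HEK293 cells with Lipofectamine 2000. EGFP-positive cells were recorded whole-cell 18 h later at 22–24 °C with ~4.0 MΩ fire-polished pipettes. Cells were held at 0 mV with 500-ms ramps from −100 to +100 mV every 2 s. Test compound in perfusion solution was co-applied with agonist, and average current inhibition was summarised; n = 4–6.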

mTRPV3 V662A = target: T3, mTRPV3 V662A (Mus musculus, UniProt Q8K424, V662A); experiment: whole-cell patch-clamp of mTRPV3 V662A mutant in HEK293 cells; type: cell-based; details: compound 50 μmol/L; 2-APB; compared with WT mTRPV3
T3 sequence (Q8K424 1-791 V662A): T1 sequence (Q8K424 1-791 L669A) with V662A, A669L
Summary of the method: as §1

Sequence of hTRPV4 (Q9HBA0 whole entry, the tested form may be a part): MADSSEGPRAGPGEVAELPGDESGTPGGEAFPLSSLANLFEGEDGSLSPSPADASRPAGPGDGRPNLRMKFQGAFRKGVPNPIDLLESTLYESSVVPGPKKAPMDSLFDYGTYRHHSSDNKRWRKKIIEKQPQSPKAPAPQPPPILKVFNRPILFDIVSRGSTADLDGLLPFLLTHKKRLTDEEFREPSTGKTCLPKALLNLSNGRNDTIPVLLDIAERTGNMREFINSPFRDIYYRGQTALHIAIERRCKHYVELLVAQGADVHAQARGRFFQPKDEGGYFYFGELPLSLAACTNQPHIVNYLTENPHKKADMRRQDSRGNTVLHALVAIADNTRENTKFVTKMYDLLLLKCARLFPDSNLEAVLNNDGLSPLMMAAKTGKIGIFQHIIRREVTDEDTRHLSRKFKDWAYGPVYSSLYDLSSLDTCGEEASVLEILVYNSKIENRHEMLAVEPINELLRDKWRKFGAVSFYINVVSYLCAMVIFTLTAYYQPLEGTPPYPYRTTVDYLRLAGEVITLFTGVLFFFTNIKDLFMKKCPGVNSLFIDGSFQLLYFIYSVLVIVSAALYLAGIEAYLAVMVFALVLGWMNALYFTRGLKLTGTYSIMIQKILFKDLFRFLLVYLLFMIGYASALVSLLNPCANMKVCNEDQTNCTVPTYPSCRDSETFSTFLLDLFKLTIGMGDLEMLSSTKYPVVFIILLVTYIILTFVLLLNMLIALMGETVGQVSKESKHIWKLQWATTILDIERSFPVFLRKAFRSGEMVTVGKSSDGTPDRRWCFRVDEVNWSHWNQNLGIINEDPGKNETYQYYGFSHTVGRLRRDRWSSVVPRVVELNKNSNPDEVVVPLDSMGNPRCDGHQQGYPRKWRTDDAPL

Row | Compound | effect of mutation on compound-induced inhibition of mTRPV3 currents (mTRPV3 L669A) | channel open probability (hTRPV3) | effect on ion permeation or single-channel conductance (hTRPV3) | inhibition of TRPV4 current (hTRPV4) | effect of mutation on compound-induced inhibition of mTRPV3 currents (mTRPV3 V662A)
1 | O=C(/C=C/c1ccc(O)c(O)c1)O[C@@H]1[C@H](O)C[C@@](O)(C(=O)O)C[C@H]1OC(=O)/C=C/c1ccc(O)c(O)c1 [IAB, isochlorogenic acid B] | no obvious effect | 3.2 ± 1.1% | no effect | no inhibitory effect | no obvious effect
2 | O=C(/C=C/c1ccc(O)c(O)c1)O[C@@H]1C[C@](O)(C(=O)O)C[C@@H](OC(=O)/C=C/c2ccc(O)c(O)c2)[C@H]1O [IAA, isochlorogenic acid A] | no obvious effect | 3.7 ± 1.2% | no effect | no inhibitory effect | no obvious effect
